Assays:
[1] = Antioxidant activity assessed as inhibition of peroxyl radical-induced oxidation at 10 uM by ORAC assay; type: functional; set-up: scale not given: the % may be the effect or the level left
[2] = Antioxidant activity assessed as ABTS free radical scavenging activity at 10 uM; type: functional
[3] = Antioxidant activity assessed as DPPH radical scavenging activity at 10 uM; type: functional
Cholinesterase [4] = target: T1, Cholinesterase (Homo sapiens, UniProt P06276); test: Inhibition of BuChE (unknown origin) by spectrophotometric analysis based Ellman's assay
Cholinesterase [5] = target: T1, Cholinesterase; test: Inhibition of BuChE (unknown origin) at 10 uM by spectrophotometric analysis based Ellman's assay
Outline: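 Ellman colorimetric assay of BuChE activity, with each compound tested at a single 10 μM concentration. […] Activity is reported as percent inhibition.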

[6] = target: Amyloid-beta precursor protein (Homo sapiens) (UniProt P05067); test: Inhibition of human amyloid-beta (1 to 42 residues) oligomer at 1:1 protein to compound ratio after 2 hrs by ELISA; conditions: concentration not given here
[7] = target: Amyloid-beta precursor protein (Homo sapiens) (UniProt P05067); test: Inhibition of human amyloid-beta (1 to 42 residues) fibril at 1:1 protein to compound ratio after 2 hrs by ELISA; conditions: concentration not given here

Sequence of Amyloid-beta precursor protein (Homo sapiens) (P05067 whole entry, the tested form may be a part): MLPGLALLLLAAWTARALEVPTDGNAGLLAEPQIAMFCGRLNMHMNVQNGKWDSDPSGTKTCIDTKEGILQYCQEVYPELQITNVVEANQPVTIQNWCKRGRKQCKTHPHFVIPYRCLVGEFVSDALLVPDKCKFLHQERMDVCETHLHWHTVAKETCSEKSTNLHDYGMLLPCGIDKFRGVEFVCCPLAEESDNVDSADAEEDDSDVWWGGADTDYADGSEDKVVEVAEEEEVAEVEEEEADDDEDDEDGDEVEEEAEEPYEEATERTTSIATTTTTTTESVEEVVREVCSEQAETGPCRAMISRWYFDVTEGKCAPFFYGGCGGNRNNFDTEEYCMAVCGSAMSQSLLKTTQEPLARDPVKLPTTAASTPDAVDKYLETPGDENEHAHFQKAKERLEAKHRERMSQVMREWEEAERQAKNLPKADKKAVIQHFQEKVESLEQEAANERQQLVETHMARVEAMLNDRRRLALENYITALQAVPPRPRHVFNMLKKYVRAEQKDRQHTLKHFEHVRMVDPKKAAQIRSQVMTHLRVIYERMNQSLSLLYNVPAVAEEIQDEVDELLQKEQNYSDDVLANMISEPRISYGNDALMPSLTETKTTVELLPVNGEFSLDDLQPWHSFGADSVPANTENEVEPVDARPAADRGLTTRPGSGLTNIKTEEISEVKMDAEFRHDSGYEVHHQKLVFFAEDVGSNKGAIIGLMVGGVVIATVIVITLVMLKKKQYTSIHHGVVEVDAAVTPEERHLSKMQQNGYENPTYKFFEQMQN
T1 sequence (P06276 whole entry): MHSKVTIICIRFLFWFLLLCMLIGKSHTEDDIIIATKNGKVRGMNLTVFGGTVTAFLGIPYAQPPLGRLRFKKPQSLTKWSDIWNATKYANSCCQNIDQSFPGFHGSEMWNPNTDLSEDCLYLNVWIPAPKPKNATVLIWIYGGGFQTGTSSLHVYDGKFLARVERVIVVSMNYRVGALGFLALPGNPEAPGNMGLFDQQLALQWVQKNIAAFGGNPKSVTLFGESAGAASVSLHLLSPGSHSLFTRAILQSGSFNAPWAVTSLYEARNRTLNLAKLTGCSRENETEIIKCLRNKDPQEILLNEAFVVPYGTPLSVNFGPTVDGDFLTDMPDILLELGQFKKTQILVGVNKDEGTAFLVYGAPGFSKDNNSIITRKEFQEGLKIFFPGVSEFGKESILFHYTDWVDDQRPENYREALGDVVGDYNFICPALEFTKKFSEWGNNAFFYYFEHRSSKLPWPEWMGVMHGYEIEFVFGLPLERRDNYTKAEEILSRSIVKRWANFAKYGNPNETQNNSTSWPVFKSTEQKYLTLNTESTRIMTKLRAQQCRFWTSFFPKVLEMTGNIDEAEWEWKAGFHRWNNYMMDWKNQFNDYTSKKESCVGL

SMILES | Activity [1] [%] | Activity [2] [%] | Activity [3] [%] | IC50 (Cholinesterase [4]) [µM] | inhibition (Cholinesterase [5]) [%] | inhibition [6] [%] | inhibition [7] [%]
O=C1O[C@H]([C@@H](O)CO)C(O)=C1O | 15 | 28 | 15 | – | – | – | –
c1ccc2c(-c3nccc4c3[nH]c3ccccc34)cccc2c1 | 0 | 14 | -6 | 0.22 | 95 | 58 | 39
Cc1ccccc1-c1nccc2c1[nH]c1ccccc12 | 58 | 15 | 0 | > 10 | 7 | 45 | 17
Cc1ccc2[nH]c3c(-c4ccc(C(F)(F)F)cc4)nccc3c2c1 | – | – | – | – | – | 82 | 34
Fc1ccc(-c2nccc3c2[nH]c2ccccc23)cc1 | 54 | 22 | -3 | 4.27 | 79 | 22 | 37
COc1ccc2[nH]c3c(-c4ccc(F)cc4)nccc3c2c1 | 41 | 15 | -13 | > 10 | 34 | – | 12
COc1ccc2[nH]c3c(C(=O)c4ccc(C(F)(F)F)cc4)nccc3c2c1 | 5 | 3 | 2 | 1.42 | 46 | 84 | -5
COc1ccc2[nH]c3c(-c4ccccc4)nccc3c2c1 | 35 | 16 | -6 | 4.48 | 64 | 58 | 19
Cc1c(C)c2c(c(C)c1O)CCC(C)(C(=O)O)O2 (stereo not given) | 90 | 26 | 23 | – | – | – | –
COc1ccc2[nH]c3c(C(=O)c4ccc(F)cc4)nccc3c2c1 | 5 | 5 | -4 | > 10 | 1 | 82 | 6
Cc1ccc2[nH]c3c(-c4ccccc4)nccc3c2c1 | 10 | 10 | 2 | 3.06 | 54 | 6 | -7
COc1ccc2[nH]c3c(-c4ccc(C)cc4)nccc3c2c1 | 28 | 13 | -12 | > 10 | 32 | 63 | 10
c1ccc2c(c1)[nH]c1c(C3CCCCC3)nccc12 | – | – | – | – | – | 30 | –
c1ccc(-c2nccc3c2[nH]c2ccccc23)cc1 | 10 | 12 | -7 | > 10 | 46 | 79 | -4
O=C(c1ccc(C(F)(F)F)cc1)c1nccc2c1[nH]c1ccccc12 | -10 | 7 | -1 | 1.29 | 69 | – | 11
O=C(c1ccccc1)c1nccc2c1[nH]c1ccccc12 | 6 | 6 | -3 | > 10 | 11 | – | 20
